# Screening results (PubChem BioAssay)
# ERAP1 HTS inh: human ERAP1 aminopeptidase inhibitors, primary screen, biochemical, single point, plate reader. recombinant ERAP1, Leu-AMC fluorescence, 60 min. inhibition, % at 10.7 µM. 340,000 compounds, 0.15% hits;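 active = mean replicate inhibition of at least 30%, or all replicates individually reaching that 30% level; inactive = mean below 30% and not every replicate reaching it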;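 note: 0% = neutral control wells and 100% = L-leucinethiol positive control wells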
# Target sequence (Q9NZ08 whole entry, looked up): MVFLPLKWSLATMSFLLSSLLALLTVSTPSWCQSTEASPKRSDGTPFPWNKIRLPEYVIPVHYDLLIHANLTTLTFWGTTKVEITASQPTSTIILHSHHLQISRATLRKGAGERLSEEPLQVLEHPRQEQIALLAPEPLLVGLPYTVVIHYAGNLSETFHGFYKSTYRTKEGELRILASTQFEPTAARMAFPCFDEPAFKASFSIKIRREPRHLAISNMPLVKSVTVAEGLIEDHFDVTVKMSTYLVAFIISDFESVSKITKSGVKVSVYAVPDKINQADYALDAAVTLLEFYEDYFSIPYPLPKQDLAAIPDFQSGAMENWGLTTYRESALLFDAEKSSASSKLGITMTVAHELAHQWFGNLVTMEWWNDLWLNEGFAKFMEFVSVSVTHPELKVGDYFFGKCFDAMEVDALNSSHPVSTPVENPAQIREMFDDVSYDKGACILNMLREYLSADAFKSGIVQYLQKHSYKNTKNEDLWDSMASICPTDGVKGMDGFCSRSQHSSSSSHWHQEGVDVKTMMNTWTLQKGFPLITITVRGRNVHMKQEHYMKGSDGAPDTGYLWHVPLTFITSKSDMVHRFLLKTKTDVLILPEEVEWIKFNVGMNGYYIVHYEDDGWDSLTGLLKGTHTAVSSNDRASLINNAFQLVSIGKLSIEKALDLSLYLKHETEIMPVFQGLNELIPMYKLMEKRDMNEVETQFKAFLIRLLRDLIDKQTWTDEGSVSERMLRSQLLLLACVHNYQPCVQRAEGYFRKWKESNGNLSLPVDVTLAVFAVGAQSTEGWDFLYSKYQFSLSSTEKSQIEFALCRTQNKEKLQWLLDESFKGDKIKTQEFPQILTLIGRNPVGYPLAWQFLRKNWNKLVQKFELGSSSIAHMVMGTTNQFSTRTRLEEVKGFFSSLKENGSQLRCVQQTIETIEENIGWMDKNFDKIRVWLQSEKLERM
# Wnt act: Wnt/beta-catenin pathway activators, primary screen, cell-based, plate reader, single point | Wnt/beta-catenin reporter cell assay, activator | activation, % at 9.35 µM | 300,000 compounds, 1.2% hits | AID 743398, 2014; in the data active = activation above about 30%, passing the limit was not always enough; inconclusive = no clear call, values can overlap the other calls;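 note: 0% = neutral control wells and 100% = positive control wells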
# MITF act: activators of MITF-driven TRPM1 promoter reporter, primary screen, cell-based, SK-MEL-5, luciferase, single point. SK-MEL-5 TRPM1-promoter luciferase, 24 h; % of positive control, neutral wells = 0. activation, % at 12.5 µM. 300,000 compounds, 0.75% hits;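 active = mean activation of at least 80% with every replicate also reaching 80%; inconclusive = mean reaches 80% but some replicate falls short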;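 note: 0% = neutral control wells and 100% = parthenolide positive control wells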
# Cneo AK release: Cryptococcus neoformans cell lysis inducers, primary screen, AK release luminescence, single concentration; C. neoformans lysis, adenylate kinase release luminescence, 4 h; normalised: neutral wells 0, clomiphene wells 100; lysis activity, % at 15 µM; 360,000 compounds, 0.2% hits;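 active = mean lysis activity across replicates of at least 80%, whatever share of replicates individually reach that level; inactive = mean lysis activity below 80%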
#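 Material – log-phase Cryptococcus neoformans yeast cells · Input – 5 × 10^6 yeast cells/mL · Medium – fresh YPD growth medium · Doses – single compound concentration per well · Timing – static 4 h at 37 °C with compound, 1 h detection · Detection – adenylate kinase release luminescence · Read-out – signal increase indicating cell lysis · Control set – Clomiphene as positive lysis control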
# HIV Env fusion: inhibitors of HIV-1 Env-driven cell-cell fusion, primary screen, HeLa-JRFL effector, CEM21 target cells, luciferase; inhibition, % at 12.3 µM; 360,000 compounds, 1.1% hits;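 active = mean replicate inhibition score of at least 50 and every replicate individually at or above 50; inconclusive = only one of the two criteria met; inactive = mean below 50 and not all replicates reaching 50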;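 note: 0% = plate neutral controls and 100% = maraviroc near 300 nM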
# esBAF inh: Bmi1 luciferase reporter increase in mESCs, primary screen, esBAF inhibitor project, mouse ES cells, Bmi1 luciferase knock-in, single point. 24 h; 100% = twice the neutral-well signal. reporter increase, % at 12.5 µM. 350,000 compounds, 2% hits. AID 602393, 2012; in the data active = activation above about 40%; inconclusive = no clear call, values can overlap the other calls;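 note: 0% = median of the plate's neutral control wells and 100% = double that signal; a rise in the Bmi1 reporter signal indicates esBAF inhibition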
# Active calls of the source: *; ? = inconclusive; . = no result given; [ ] = another dose, or the depositor's remark. Hits are enriched below; roughly 3.5% of the tested compounds scored in any of these assays.
SMILES,ERAP1 HTS inh,Wnt act,MITF act,Cneo AK release,HIV Env fusion,esBAF inh
CCOC(=O)c1sc(NC(=O)C2CC2)cc1C,3,6,26,-9,-65,17
C=CCOC(=O)[C@@H]1[C@H]2C(=O)O[C@H](c3ccccc3)[C@H](c3ccccc3)N2[C@H](c2ccc(OCCOC(=O)[C@@H]3C[C@@H]4C(=O)N[C@@H](Cc5ccccc5)C(=O)N4[C@@H]3c3ccc(O)cc3)cc2)[C@@]12C(=O)Nc1ccc(I)cc12,-3,.,.,0,2[16.7 µM],.
CO[C@H]1CN(C)C(=O)c2ccc(NS(C)(=O)=O)cc2OC[C@H](C)N(C)C[C@@H]1C,-2,.,.,.,.,.
Cc1noc(C)c1NC(=O)Nc1cccc2c1O[C@@H](CN(C)S(=O)(=O)c1cn(C)cn1)[C@@H](C)CN([C@@H](C)CO)C2=O,2,.,.,105*,.,-3
CC(C)OC(=O)N(C)C[C@H]1OCc2ccccc2-c2c(n(C)c3ccccc23)C(=O)N([C@H](C)CO)C[C@H]1C,2,.,.,0,.,4
Cc1ccccc1-c1nnc(SCC#N)o1,0,-1,-6,.,11,.
C[C@H]1CN([C@@H](C)CO)C(=O)Cc2cc(NC(=O)CCN3CCOCC3)ccc2O[C@H]1CN(C)Cc1ccc(C(F)(F)F)cc1,-2,.,.,-3,3[16.7 µM],-2
COc1cccc(C#Cc2ccc([C@@H]3[C@@H](C#N)N(C(=O)C4CCCC4)[C@@H]3CO)cc2)c1,-5,.,.,.,.,.
O=C(Cc1cccc2ccccc12)NCC(=O)N1CCN(Cc2cccc(C(F)(F)F)c2)CC1,0,-4,-6,-1,.,-21
O=C(Nc1ccc(N2CCN(C(=O)c3ccccc3)CC2)cc1)c1ccc2c(c1)OCCO2,1,0,-12,2,.,26
O=c1oc(CCO)cc2ccc(C#Cc3ccsc3)cc12,0,33*,115*,-1,-253,79*
CC1=C(C(=O)Nc2ccccn2)C(c2ccccc2Cl)NC(=S)N1 (stereo unspecified),3,22,26,0,-5,66*
O=C(N/N=C/c1cccc(NC(=O)c2ccc(Cl)cc2)c1)c1ccc(O)cc1,-1,0,58,.,-25,?
COc1nc(C)ccc1-c1noc(-c2ccccn2)n1,4,17,66,-9,.,-26
COc1ccccc1OCc1cc(-c2ccccc2)no1,2,.,95*,.,-47,.
CC(C)N1CC2(CC(c3ccc(Cl)cc3Cl)=NO2)CN1C(=O)c1ccc(C(C)(C)C)cc1 (stereo unspecified),.,-2,.,0,25,8
COc1cc(OC)nc(Nc2nc(C(N)COCc3ccccc3)cs2)n1 (stereo unspecified),-1,1,.,-13,97*,-5
C[C@@H]1CN([C@H](C)CO)C(=O)c2cc(NC(=O)Cc3ccccc3)ccc2O[C@H]1CN(C)C(=O)Nc1cccc2ccccc12,0,.,.,-7,16[16.7 µM],0
Cc1ccc(NC(=O)Cc2nc(COC(=O)c3c(F)cccc3Cl)cs2)cc1,1,0,2,0,-3,-3
O=C(N/N=C/c1cn(-c2ccccc2)nc1-c1ccccc1)c1ccco1,.,.,50,-3,-128,44*
COc1ccc(-c2cc([C@H]3[C@H]4C=CC[C@@H](C)[C@@H]4C(=O)N3Cc3ccccc3)ccc2F)cc1OC,0,12,53,-2,21,48*
Cc1ccc(S(=O)(=O)NCc2ccccc2)cc1C(=O)N1CCCCCCC1,0,-4,-1,-3,66*,2
Cc1ccc(S(=O)(=O)Nc2nc3ccccc3nc2NCc2ccco2)cc1,.,.,-5,.,.,92*
Cn1c(SCc2ccccc2)nnc1-c1cccs1,.,.,?,-2,.,59*
COc1ccc(C(=O)NCc2nnc(SCC(=O)NC3CCCCC3)n2C)cc1,30*,-1,-4,-2,-9,-1
SMILES,ERAP1 HTS inh,Wnt act,MITF act,Cneo AK release,HIV Env fusion,esBAF inh
CC(=O)c1c(C)[nH]c(C(=O)CSc2ccc(F)cc2)c1C,-4,?,68,0,-15,.
COc1ccc(Nc2ncc(C(=O)O)c3ccccc23)cc1,.,.,7,4,-38,16
Cc1cccc(NC(=O)COc2ccc3oc4c(c3c2)CCCC4)n1,.,2,19,2,-8,17
CC1CCCN(c2nc3ccsc3c(=O)s2)C1 (stereo unspecified),.,53*,73,13,-80,.
COc1ccc(NC(=O)Nc2nc3ccccc3s2)cc1,0,2,?,.,-105,.
CN1[C@@H]2Cn3c(ccc(-c4cccc(F)c4)c3=O)[C@H]1[C@@H](C(=O)Nc1nccs1)[C@@H]2CO,2,.,.,-3,2[16.7 µM],-1
Cc1cc(OCC(=O)Nc2ccncc2)cc(C)c1Br,.,-8,0,1,46*,1
N#C/C(=C/c1ccccc1)C(=O)NCc1ccccc1,-4,0,4,-1,-4,1
C[C@@H]1CCCCO[C@H](CN(C)Cc2ccc(C(F)(F)F)cc2)[C@H](C)CN([C@H](C)CO)C(=O)c2cc(NS(=O)(=O)c3cccs3)ccc2O1,1,.,.,0,60*[16.7 µM],5
O=[N+]([O-])c1cccnc1Oc1ccc(C2SCCS2)cc1,.,51*,103*,.,-18,.
c1ccc(CCc2nc(-c3ccccn3)no2)cc1,.,.,128*,0,.,35
CCc1ccc2oc(C(=O)Nc3nonc3CC)c(C)c2c1,-1,27,90*,-1,-106,?
COc1ccc(/C=C(\C#N)C(=O)NCc2cccnc2)cc1OC,63*,-2,-9,.,2,.
CO[C@H]1CN(C)C(=O)c2cc(NC(=O)c3ccc(F)cc3)ccc2OC[C@H](C)N(C(C)=O)C[C@H]1C,1,.,.,60,.,2
COCC(=O)N1C[C@@H]2[C@H](c3ccccc31)[C@@H](CO)N2Cc1ccccc1Cl,1,.,.,-6,.,2
CCCn1cnc2cc(NC(=O)c3ccco3)ccc21,-2,28,14,-1,-27,-14
C[C@H](O)C#Cc1ccc2c(c1)O[C@H](CN(C)C(=O)C1CCCCC1)[C@H](C)CN([C@@H](C)CO)S2(=O)=O,2,.,.,94*,2[16.7 µM],-27
Cc1cccc(NC(=O)c2cc(-c3ccc(C)c(C)c3O)n[nH]2)c1,-3,16,51,-2,-50,43*
C[C@@H]1CN([C@@H](C)CO)S(=O)(=O)c2ccc(/C=C/c3ccccc3)cc2O[C@@H]1CN(C)C(=O)C1CC1,0,.,.,-2,55*[16.7 µM],-4
